Test results as given in ChEMBL document CHEMBL4177600, “Identification of novel PI3K inhibitors through a scaffold hopping strategy” (Bioorg Med Chem Lett, 2017).
pEC50, pIC50, pKi: −log10 of the molar value.

What was measured:
[1] = target: RAC-beta serine/threonine-protein kinase (Homo sapiens) (UniProt P31751); assay: Inhibition of human AKT2 at 1 uM by filter binding assay relative to control
Summary of the method: (§1)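 Kinase panel of 24 enzymes, each tested at 1 µM; percent inhibition reported as the average of two independent data points.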

[2] = Stability in human liver microsomes assessed as parent compound remaining at 0.5 uM after 30 mins by LC-MS/MS analysis; type: ADME, microsome; details: read-out: Stability
Summary of the method: (§2)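 Single time-point stability assay: 0.5 µM compound, 0.5 mg/ml human or mouse liver microsomes in 0.1 M potassium phosphate pH 7.4, with NADPH-regenerating system, 30 min at 37 °C with shaking. Reaction quenched with acetonitrile/0.1% formic acid and centrifuged; supernatant analysed by LC-MS/MS. Reported as percent remaining; duplicates.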

[3] = target: Voltage-gated inwardly rectifying potassium channel KCNH2 (Homo sapiens, UniProt Q12809); assay: Inhibition of human ERG by Tracer Red dye based fluorescence polarization assay
Summary of the method: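 hERG binding measured with Predictor hERG kit per kit instructions, read by fluorescence polarization.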

[4] = target: Vascular endothelial growth factor receptor 2 (Homo sapiens) (UniProt P35968); assay: Inhibition of recombinant human N-terminal GST-tagged VEGFR2 (D807 to V1356 residues) expressed in Sf9 insect cells at 1 uM using Poly(Glu:Tyr)4:1 as substrate by filter binding method relative to control; summary of the method: as §1
[5] = target: PI3K p110 beta/p85 alpha (Homo sapiens, UniProt P42338); assay: Inhibition of p110beta/85alpha (unknown origin) using PIP2 as substrate by HTRF assay; type: protein-complex assay; details: read-out: Ki(app)
[6] = target: Serine/threonine-protein kinase Chk2 (Homo sapiens) (UniProt O96017); assay: Inhibition of CHK2 (unknown origin) at 1 uM relative to control; summary of the method: as §1
[7] = Inhibition of PI3K in serum-stimulated human U2OS cells assessed as decrease in AKT1 phosphorylation at S473 by C-ELISA; type: cell-based
Summary of the method: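 U2OS osteosarcoma cells grown in 0.1% FBS, then serum-stimulated; endogenous phospho-Akt1 (Ser473) quantified by cell ELISA with chemiluminescent substrate. EC50 from sigmoid dose-response fit; two independent experiments in duplicate.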

[8] = target: CYP2C9 (Homo sapiens, UniProt P11712); assay: Inhibition of CYP2C9 (unknown origin) at 10 uM relative to control; type: ADME
Summary of the method: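 CYP1A2, 2C9, 2C19, 2D6 and 3A4 inhibition measured at 10 µM test compound in duplicate; percent inhibition reported.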

[9] = target: Phosphatidylinositol 4,5-bisphosphate 3-kinase catalytic subunit gamma isoform (Homo sapiens, UniProt P48736); assay: Inhibition of recombinant full-length human N-terminal His6-tagged p110gamma expressed in baculovirus infected Sf21 insect cells using PIP2 as substrate by HTRF assay; details: read-out: Ki(app)
[10] = target: Mast/stem cell growth factor receptor Kit (Homo sapiens) (UniProt P10721); assay: Inhibition of recombinant human N-terminal GST/His6-tagged KIT (T544 to V976 residues) expressed in Sf9 insect cells at 1 uM using TRK-C-derived peptide as substrate by filter binding method relative to control; summary of the method: as §1
[11] = target: PI3-kinase p110-alpha/p85-alpha (Homo sapiens, UniProt P42336); assay: Inhibition of full-length human P110alpha (1 to 1068 residues)/N-terminal GST-fused p85alpha (1 to 724 residues) expressed in baculovirus expression system by ADP Hunter assay; details: read-out: Ki(app)
[12] = target: Serine/threonine-protein kinase PAK 1 (Homo sapiens) (UniProt Q13153); assay: Inhibition of recombinant human N-terminal GST/His6-tagged PAK1 (M1 to H545 residues) expressed in Sf9 insect cells at 1 uM using tetra(LRRWSLG) as substrate by filter binding method relative to control
Summary of the method: (§3)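 Single-point screen at 1 µM in a 24-kinase panel run externally; each value is the average of two independent data points. The detailed assay conditions are given only on the provider's site.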

[13] = target: Hepatocyte growth factor receptor (Homo sapiens) (UniProt P08581); assay: Inhibition of recombinant human N-terminal GST/His6-tagged MET (K956 to S1390 residues) expressed in Sf9 insect cells at 1 uM using TRK-C-derived peptide as substrate by filter binding method relative to control; summary of the method: as §3
[14] = target: T1, Serine/threonine-protein kinase Chk1 (Homo sapiens) (UniProt O14757); assay: Inhibition of recombinant human N-terminal GST/HIS6-tagged CHK1 (M1 to T476 residues) expressed in baculovirus infected Sf9 insect cells at 1 uM using S6 peptide as substrate by fliter binding assay relative to control; summary of the method: as §1
T1 sequence (whole entry): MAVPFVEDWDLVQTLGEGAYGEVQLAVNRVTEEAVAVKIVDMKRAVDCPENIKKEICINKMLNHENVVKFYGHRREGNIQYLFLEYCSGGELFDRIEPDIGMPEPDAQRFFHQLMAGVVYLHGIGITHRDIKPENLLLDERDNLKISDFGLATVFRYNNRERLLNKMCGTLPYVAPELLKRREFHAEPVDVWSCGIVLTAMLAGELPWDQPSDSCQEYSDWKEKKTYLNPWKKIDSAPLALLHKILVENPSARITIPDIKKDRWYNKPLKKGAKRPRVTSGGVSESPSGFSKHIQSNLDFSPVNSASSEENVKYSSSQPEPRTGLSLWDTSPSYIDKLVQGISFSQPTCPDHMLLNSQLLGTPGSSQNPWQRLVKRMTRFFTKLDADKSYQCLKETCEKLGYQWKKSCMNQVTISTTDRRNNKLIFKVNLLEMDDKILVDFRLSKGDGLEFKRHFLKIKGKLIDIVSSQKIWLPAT

[15] = target: Insulin receptor (Homo sapiens) (UniProt P06213); assay: Inhibition of recombinant human N-terminal GST-tagged INSR (G989 to S1382 residues) expressed in baculovirus infected Sf9 cells at 1 uM using Poly(Ala,Glu,Lys,Tyr)6:2:5:1 as substrate by filter binding method relative to control; summary of the method: as §1
[16] = target: Epidermal growth factor receptor (Homo sapiens) (UniProt P00533); assay: Inhibition of recombinant human N-terminal GST/His6-tagged EGFR (H672 to A1210 residues) expressed in Sf9 insect cells at 1 uM using TRK-C-derived peptide as substrate by filter binding method relative to control; summary of the method: as §1
[17] = Stability in mouse liver microsomes assessed as parent compound remaining at 0.5 uM after 30 mins by LC-MS/MS analysis; type: ADME, microsome; details: read-out: Stability; summary of the method: as §2
[18] = target: Dual specificity mitogen-activated protein kinase kinase 1 (Homo sapiens) (UniProt Q02750); assay: Inhibition of wild-type human MEK1 (M1 to V393 residues) expressed in Sf9 insect cells at 1 uM using ERK2-K54R as substrate by filter binding method relative to control; summary of the method: as §3
Chain of Dual specificity mitogen-activated protein kinase kinase 1 (Homo sapiens) (Q02750 whole entry, the tested form may be a part): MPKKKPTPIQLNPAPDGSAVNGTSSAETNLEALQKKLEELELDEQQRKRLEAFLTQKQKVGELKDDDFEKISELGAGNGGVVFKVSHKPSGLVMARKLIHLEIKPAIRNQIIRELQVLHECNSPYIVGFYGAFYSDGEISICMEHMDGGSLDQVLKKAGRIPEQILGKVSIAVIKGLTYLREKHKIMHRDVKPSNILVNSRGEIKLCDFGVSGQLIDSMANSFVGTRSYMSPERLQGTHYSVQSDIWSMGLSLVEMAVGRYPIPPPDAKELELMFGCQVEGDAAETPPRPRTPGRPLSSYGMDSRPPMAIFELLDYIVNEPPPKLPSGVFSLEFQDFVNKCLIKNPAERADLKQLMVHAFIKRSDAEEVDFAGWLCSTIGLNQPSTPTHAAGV

Chain of Insulin receptor (Homo sapiens) (P06213 28-758 limits assumed): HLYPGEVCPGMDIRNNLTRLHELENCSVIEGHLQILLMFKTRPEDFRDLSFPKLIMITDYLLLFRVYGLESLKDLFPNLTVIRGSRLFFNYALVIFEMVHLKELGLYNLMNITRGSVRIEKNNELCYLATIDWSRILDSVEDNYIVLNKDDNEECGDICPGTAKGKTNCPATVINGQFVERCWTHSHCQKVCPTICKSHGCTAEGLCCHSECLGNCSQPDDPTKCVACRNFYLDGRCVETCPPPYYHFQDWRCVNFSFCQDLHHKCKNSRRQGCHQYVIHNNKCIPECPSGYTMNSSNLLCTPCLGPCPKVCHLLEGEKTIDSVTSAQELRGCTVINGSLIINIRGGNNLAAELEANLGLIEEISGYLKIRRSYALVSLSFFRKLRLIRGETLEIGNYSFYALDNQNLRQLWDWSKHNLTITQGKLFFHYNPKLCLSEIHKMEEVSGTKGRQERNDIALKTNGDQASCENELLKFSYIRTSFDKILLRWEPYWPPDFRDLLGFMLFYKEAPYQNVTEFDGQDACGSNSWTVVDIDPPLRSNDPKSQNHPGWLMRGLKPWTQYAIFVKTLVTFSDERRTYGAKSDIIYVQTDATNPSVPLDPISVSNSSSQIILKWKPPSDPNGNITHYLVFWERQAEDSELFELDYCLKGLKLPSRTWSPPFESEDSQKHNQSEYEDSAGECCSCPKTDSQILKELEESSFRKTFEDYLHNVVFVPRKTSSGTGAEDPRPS
Chain of Insulin receptor (Homo sapiens) (P06213 763-1382 limits assumed): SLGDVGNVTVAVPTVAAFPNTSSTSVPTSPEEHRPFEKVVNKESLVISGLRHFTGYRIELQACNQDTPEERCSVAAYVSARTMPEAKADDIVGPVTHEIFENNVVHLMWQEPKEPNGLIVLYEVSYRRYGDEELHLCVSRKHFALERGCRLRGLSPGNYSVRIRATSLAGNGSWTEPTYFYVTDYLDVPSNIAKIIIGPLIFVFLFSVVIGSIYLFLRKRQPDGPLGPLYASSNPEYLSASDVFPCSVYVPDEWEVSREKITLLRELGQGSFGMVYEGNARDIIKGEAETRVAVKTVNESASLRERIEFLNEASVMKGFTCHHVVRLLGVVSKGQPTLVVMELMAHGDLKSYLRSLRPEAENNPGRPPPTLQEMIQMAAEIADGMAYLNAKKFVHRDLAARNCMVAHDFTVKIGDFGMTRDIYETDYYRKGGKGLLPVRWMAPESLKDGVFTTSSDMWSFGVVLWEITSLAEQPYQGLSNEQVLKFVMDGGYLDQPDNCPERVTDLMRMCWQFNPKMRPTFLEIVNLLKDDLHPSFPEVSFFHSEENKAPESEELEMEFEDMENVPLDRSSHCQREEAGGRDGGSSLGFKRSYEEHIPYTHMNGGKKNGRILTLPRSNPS
Chain of RAC-beta serine/threonine-protein kinase (Homo sapiens) (P31751 whole entry): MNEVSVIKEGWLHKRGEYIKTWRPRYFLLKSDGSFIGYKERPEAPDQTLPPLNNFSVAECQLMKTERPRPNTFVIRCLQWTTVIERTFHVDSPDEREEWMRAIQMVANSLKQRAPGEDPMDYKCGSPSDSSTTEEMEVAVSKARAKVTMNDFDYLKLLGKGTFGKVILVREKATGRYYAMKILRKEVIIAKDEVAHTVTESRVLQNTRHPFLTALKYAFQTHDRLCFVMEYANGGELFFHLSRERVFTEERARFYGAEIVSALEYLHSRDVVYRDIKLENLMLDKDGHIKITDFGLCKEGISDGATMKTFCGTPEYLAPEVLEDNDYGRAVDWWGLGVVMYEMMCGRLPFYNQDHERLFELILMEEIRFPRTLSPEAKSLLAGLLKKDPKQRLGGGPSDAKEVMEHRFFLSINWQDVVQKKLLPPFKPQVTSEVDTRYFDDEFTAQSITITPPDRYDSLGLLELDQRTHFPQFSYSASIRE
Chain of PI3K p110 beta/p85 alpha (P27986 whole entry): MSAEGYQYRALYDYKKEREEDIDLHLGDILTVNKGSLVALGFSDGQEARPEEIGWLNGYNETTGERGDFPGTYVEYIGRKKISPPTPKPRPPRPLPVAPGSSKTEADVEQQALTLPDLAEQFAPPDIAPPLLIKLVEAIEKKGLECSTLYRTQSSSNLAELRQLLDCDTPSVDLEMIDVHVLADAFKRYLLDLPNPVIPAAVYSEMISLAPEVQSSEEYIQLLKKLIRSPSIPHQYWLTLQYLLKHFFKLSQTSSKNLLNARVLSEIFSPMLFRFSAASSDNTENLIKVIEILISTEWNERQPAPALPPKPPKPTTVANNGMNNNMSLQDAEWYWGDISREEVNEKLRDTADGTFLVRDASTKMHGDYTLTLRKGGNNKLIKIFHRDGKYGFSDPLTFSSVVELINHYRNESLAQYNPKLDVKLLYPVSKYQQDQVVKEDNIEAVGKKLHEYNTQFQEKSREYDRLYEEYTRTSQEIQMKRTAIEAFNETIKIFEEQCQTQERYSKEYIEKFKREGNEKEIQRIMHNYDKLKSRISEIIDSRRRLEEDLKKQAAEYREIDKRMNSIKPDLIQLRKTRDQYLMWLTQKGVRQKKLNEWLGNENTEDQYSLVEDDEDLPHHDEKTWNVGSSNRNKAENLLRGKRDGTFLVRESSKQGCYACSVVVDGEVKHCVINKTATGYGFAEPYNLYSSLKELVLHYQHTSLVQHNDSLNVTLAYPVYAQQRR
Chain of PI3K p110 beta/p85 alpha (P42338 whole entry): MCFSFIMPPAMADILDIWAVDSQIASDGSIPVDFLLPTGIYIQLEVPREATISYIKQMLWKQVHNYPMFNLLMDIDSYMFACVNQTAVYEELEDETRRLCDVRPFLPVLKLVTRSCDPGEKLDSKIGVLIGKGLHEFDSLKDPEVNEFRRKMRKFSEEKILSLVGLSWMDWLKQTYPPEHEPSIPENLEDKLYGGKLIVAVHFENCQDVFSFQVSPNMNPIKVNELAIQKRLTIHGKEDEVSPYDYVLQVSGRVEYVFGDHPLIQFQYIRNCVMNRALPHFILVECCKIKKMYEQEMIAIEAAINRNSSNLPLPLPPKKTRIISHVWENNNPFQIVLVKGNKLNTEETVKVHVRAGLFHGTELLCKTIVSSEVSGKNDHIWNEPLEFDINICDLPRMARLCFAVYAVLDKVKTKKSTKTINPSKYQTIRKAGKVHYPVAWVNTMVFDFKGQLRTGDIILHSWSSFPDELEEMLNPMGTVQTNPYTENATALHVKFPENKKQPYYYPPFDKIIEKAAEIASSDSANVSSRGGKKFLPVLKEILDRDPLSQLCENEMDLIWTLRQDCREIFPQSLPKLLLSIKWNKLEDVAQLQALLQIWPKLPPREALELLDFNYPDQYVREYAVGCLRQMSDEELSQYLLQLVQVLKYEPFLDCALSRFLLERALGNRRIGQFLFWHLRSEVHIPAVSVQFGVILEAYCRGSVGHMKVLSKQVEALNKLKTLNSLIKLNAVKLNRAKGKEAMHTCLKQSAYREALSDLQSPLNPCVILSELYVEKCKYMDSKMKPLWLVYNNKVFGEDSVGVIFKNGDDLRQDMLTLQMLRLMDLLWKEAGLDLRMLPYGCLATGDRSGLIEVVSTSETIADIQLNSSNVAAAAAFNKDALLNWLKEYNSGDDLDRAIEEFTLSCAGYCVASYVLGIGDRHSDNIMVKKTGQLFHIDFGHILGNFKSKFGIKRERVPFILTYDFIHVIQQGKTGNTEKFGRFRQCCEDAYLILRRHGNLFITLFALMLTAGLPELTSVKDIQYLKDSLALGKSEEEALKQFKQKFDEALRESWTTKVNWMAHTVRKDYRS
Chain of Serine/threonine-protein kinase Chk2 (Homo sapiens) (O96017 whole entry): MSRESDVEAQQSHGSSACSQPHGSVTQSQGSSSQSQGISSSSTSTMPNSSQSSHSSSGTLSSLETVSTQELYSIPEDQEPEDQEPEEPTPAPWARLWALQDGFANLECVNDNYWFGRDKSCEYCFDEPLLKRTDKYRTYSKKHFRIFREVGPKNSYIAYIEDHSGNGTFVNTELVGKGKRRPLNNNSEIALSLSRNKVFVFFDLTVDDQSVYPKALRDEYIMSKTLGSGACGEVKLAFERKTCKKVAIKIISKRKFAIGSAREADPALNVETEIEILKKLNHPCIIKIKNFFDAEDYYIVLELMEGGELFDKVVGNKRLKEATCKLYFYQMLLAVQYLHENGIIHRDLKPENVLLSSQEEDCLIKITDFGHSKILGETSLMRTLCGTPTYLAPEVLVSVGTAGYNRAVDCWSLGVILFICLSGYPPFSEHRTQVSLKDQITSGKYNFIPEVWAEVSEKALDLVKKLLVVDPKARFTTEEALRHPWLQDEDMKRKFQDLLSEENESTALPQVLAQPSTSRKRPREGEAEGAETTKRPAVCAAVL
Chain of CYP2C9 (P11712 whole entry): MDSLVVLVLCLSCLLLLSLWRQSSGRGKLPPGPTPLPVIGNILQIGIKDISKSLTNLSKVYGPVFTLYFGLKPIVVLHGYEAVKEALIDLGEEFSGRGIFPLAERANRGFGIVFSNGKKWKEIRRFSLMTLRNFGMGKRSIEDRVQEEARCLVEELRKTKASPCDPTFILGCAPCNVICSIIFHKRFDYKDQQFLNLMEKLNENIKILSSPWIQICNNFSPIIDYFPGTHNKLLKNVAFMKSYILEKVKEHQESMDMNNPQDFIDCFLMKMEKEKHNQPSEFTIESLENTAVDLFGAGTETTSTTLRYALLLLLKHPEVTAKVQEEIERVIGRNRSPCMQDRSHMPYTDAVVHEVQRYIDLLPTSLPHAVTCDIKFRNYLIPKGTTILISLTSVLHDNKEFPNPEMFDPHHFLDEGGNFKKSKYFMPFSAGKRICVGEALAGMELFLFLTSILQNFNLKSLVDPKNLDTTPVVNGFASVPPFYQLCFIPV

Structure (SMILES)	inhibition [1]	remaining at 0.5 h, 0.5 µM [2]	pIC50 [3]	inhibition [4]	pKi [5]	inhibition [6]	pEC50 [7]	inhibition at 10 µM [8]	pKi [9]	inhibition [10]	pKi [11]	inhibition [12]	inhibition [13]	inhibition [14]	inhibition [15]	inhibition [16]	remaining at 0.5 h, 0.5 µM [17]	inhibition [18]
CS(=O)(=O)N1CCN(Cc2cc3c(N4CCOCC4)nc(-c4cnc(N)nc4)cn3n2)CC1	< 25%	97%	< 4.52	< 25%	7.31	< 25%	7.52	< 25%	7.31	< 25%	9.00	< 25%	< 25%	< 25%	< 25%	< 25%	100%	< 25%
CS(=O)(=O)N1CCN(Cc2nc3c(N4CCOCC4)nc(-c4cnc(N)nc4)cn3n2)CC1	< 25%	99%	< 4.52	< 25%		< 25%	7.06	< 25%		< 25%	9.00	< 25%	< 25%	< 25%	< 25%	< 25%	100%	< 25%
CS(=O)(=O)N1CCN(Cc2cn3nc(-c4cnc(N)nc4)nc(N4CCOCC4)c3n2)CC1	< 25%	95%	< 4.52	< 25%	6.41	< 25%	7.28	< 25%	7.39	< 25%	8.82	< 25%	< 25%	< 25%	< 25%	< 25%	100%	< 25%
CS(=O)(=O)N1CCN(Cc2nc3c(N4CCOCC4)nc(-c4cnc(N)nc4)c(Cl)n3n2)CC1	< 25%	97%	< 4.52	< 25%	6.55	< 25%	7.16	< 25%	7.37	< 25%	8.26	< 25%	< 25%	< 25%	< 25%	< 25%	96%	< 25%
